Experimental data taken from ChEMBL document CHEMBL1137767, “2-(3-Aryl-2-propenoyl)-3-methylquinoxaline-1,4-dioxides: a novel cluster of tumor-specific cytotoxins which reverse multidrug resistance” (Bioorg Med Chem, 2009).
Activity calls are given as the source filed them. No cut-off for these calls is given here.

Key:
[1] = test system: NCI-H23; test: Growth inhibition of human NCI-H23 cells at 10 uM; format: functional, cell-based
Procedure, shortened: (§1)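 Human tumor cell line panel (59 lines across leukemia, melanoma, non-small cell lung, colon, CNS, ovarian, renal, prostate, breast) treated at a single 10 uM concentration; growth inhibition recorded per line.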

[2] = test system: HSC-4; test: Cytotoxicity against human HSC4 cells after 48 hrs; format: functional; conditions: HSC-4, 48 h
[3] = test system: OVCAR-8; test: Growth inhibition of human OVCAR8 cells at 10 uM; format: functional, cell-based; procedure, shortened: as §1
[4] = test system: CAKI-1; test: Growth inhibition of human Caki1 cells at 10 uM; format: functional, cell-based; procedure, shortened: as §1
[5] = test system: UO-31; test: Growth inhibition of human UO31 cells at 10 uM; format: functional, cell-based; procedure, shortened: as §1
[6] = test system: CCRF-CEM; test: Growth inhibition of human CCRF-CEM cells at 10 uM; format: functional, cell-based; procedure, shortened: as §1
[7] = test system: SF-295; test: Growth inhibition of human SF295 cells at 10 uM; format: functional, cell-based; procedure, shortened: as §1
[8] = test system: NCI-H460; test: Growth inhibition of human NCI-H460 cells at 10 uM; format: functional, cell-based; procedure, shortened: as §1
[9] = biological target: T1, ATP-dependent translocase ABCB1 (Homo sapiens, UniProt P08183); test: Reversal of P-glycoprotein-mediated multidrug resistance in human MDR1 gene transfected mouse L5178Y cells assessed as fluorescence activity ratio at 200 uM by rhodamine 123 accumulation assay; format: cell-based
Procedure, shortened: (§2)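 Murine L-5178Y lymphoma cells transfected with human MDR1 gene (P-gp-overexpressing), alongside parental cells, treated or untreated with compound; rhodamine 123 accumulation measured by fluorescence; FAR = ratio of fluorescence intensity in treated versus untreated cells, values above 1 taken as MDR reversal.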

[10] = test system: NCI/ADR-RES; test: Growth inhibition of human NCI/ADR-RES cells at 10 uM; format: functional, cell-based; procedure, shortened: as §1
[11] = test system: MDA-MB-468; test: Growth inhibition of human MDA-MB-468 cells at 10 uM; format: functional, cell-based; procedure, shortened: as §1
[12] = test system: HCT-15; test: Growth inhibition of human HCT15 cells at 10 uM; format: functional, cell-based; procedure, shortened: as §1
[13] = Cytotoxicity against human HPLF cells after 48 hrs; format: cell-based
[14] = test system: EKVX; test: Growth inhibition of human EKVX cells at 10 uM; format: functional, cell-based; procedure, shortened: as §1
[15] = test system: SW-620; test: Growth inhibition of human SW620 cells at 10 uM; format: functional, cell-based; procedure, shortened: as §1
[16] = test system: SNB-75; test: Growth inhibition of human SNB75 cells at 10 uM; format: functional, cell-based; procedure, shortened: as §1
[17] = biological target: T1, ATP-dependent translocase ABCB1; test: Reversal of P-glycoprotein-mediated multidrug resistance in human MDR1 gene transfected mouse L5178Y cells assessed as fluorescence activity ratio at 20 uM by rhodamine 123 accumulation assay; format: cell-based; procedure, shortened: as §2
[18] = test system: IGROV-1; test: Growth inhibition of human IGROV1 cells at 10 uM; format: functional, cell-based; procedure, shortened: as §1
[19] = test system: OVCAR-4; test: Growth inhibition of human OVCAR4 cells at 10 uM; format: functional, cell-based; procedure, shortened: as §1
[20] = test system: LOX IMVI; test: Growth inhibition of human LOXIMVI cells at 10 uM; format: functional, cell-based; procedure, shortened: as §1
[21] = Cytotoxicity against human HPC cells after 48 hrs; format: cell-based
[22] = test system: HCT-116; test: Growth inhibition of human HCT116 cells at 10 uM; format: functional, cell-based; procedure, shortened: as §1
[23] = test system: T47D; test: Growth inhibition of human T47D cells at 10 uM; format: functional, cell-based; procedure, shortened: as §1
[24] = test system: U-251; test: Growth inhibition of human U251 cells at 10 uM; format: functional, cell-based; procedure, shortened: as §1
[25] = test system: HSC-3; test: Cytotoxicity against human HSC3 cells after 48 hrs; format: functional; conditions: HSC-3, 48 h
[26] = test system: HOP-92; test: Growth inhibition of human HOP92 cells at 10 uM; format: functional, cell-based; procedure, shortened: as §1
[27] = test system: HCC 2998; test: Growth inhibition of human HCC2998 cells at 10 uM; format: functional, cell-based; procedure, shortened: as §1
[28] = test system: MCF7; test: Growth inhibition of human MCF7 cells at 10 uM; format: functional, cell-based; procedure, shortened: as §1
[29] = test system: MDA-MB-435; test: Growth inhibition of human MDA-MB-435 cells at 10 uM; format: functional, cell-based; procedure, shortened: as §1
[30] = test system: HSC-2; test: Cytotoxicity against human HSC2 cells after 48 hrs; format: functional; conditions: HSC-2, 48 h
[31] = test system: UACC-62; test: Growth inhibition of human UACC62 cells at 10 uM; format: functional, cell-based; procedure, shortened: as §1
[32] = test system: M14; test: Growth inhibition of human M14 cells at 10 uM; format: functional, cell-based; procedure, shortened: as §1
[33] = test system: NCI-H522; test: Growth inhibition of human NCI-H522 cells at 10 uM; format: functional, cell-based; procedure, shortened: as §1
[34] = test system: PC-3; test: Growth inhibition of human PC3 cells at 10 uM; format: functional, cell-based; procedure, shortened: as §1
[35] = test system: HL-60; test: Cytotoxicity against human HL60 cells after 48 hrs; format: functional; conditions: HL-60, 48 h
[36] = test system: K562; test: Growth inhibition of human K562 cells at 10 uM; format: functional, cell-based; procedure, shortened: as §1
[37] = test system: OVCAR-3; test: Growth inhibition of human OVCAR-3 cells at 10 uM; format: functional, cell-based; procedure, shortened: as §1
[38] = test system: HL-60; test: Growth inhibition of human HL60 cells at 10 uM; format: functional, cell-based; procedure, shortened: as §1
[39] = Growth inhibition of human Molt4/C8 cells after 3 days; format: functional, cell-based; conditions: MOLT-4, 72 h
Procedure, shortened: (§3)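 Human CEM and Molt 4/C8 T-lymphocytes were grown for three days with or without serial dilutions of the compound. IC50 is the concentration that inhibits cell growth by 50%.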

[40] = test system: Hs-578T; test: Growth inhibition of human Hs 578T cells at 10 uM; format: functional, cell-based; procedure, shortened: as §1
[41] = test system: DU-145; test: Growth inhibition of human DU145 cells at 10 uM; format: functional, cell-based; procedure, shortened: as §1
[42] = test system: A498; test: Growth inhibition of human A498 cells at 10 uM; format: functional, cell-based; procedure, shortened: as §1
[43] = test system: A549; test: Growth inhibition of human A549 cells at 10 uM; format: functional, cell-based; procedure, shortened: as §1
[44] = test system: CCRF-CEM; test: Growth inhibition of human CEM cells after 3 days; format: functional, cell-based; conditions: 72 h; procedure, shortened: as §3
[45] = Cytotoxicity against human HGF cells after 48 hrs; format: cell-based
[46] = test system: RPMI8266; test: Growth inhibition of human […] cells at 10 uM; format: functional, cell-based; procedure, shortened: as §1
[47] = test system: RXF 393; test: Growth inhibition of human RXF393 cells at 10 uM; format: functional, cell-based; procedure, shortened: as §1

T1 sequence (P08183 whole entry): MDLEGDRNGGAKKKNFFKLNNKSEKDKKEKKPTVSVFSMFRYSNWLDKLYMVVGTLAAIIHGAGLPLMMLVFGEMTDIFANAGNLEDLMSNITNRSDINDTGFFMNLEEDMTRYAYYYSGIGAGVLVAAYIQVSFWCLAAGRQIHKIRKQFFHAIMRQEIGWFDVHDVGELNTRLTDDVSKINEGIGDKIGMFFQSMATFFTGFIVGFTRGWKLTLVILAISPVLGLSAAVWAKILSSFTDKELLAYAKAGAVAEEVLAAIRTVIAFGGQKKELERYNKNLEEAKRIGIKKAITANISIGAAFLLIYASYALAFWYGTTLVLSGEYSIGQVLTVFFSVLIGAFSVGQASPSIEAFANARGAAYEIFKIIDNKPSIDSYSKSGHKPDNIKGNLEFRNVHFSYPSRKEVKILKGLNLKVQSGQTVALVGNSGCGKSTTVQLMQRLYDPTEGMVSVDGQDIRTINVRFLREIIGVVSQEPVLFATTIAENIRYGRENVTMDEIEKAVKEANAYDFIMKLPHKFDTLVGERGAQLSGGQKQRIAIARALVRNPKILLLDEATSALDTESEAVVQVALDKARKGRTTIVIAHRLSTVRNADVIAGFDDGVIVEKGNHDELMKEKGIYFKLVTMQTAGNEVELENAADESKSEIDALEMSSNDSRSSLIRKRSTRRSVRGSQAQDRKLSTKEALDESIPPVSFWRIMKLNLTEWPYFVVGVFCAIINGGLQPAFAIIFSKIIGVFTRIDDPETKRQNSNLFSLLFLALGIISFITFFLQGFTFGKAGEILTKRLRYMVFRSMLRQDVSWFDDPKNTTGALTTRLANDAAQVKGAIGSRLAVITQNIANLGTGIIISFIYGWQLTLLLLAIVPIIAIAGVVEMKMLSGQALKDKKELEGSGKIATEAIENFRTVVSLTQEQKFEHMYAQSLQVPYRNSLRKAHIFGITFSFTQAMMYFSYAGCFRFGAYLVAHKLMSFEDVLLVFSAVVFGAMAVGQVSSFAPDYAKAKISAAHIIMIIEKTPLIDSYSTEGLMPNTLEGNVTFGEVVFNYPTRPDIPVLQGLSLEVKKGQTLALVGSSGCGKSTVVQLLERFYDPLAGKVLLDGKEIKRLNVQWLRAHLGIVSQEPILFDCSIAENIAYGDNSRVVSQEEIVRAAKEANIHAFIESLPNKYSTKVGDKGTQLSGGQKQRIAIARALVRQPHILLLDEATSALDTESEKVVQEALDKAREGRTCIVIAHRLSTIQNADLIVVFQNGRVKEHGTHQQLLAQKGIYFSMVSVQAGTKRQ

COc1ccc(/C=C/C(=O)c2c(C)[n+]([O-])c3ccccc3[n+]2[O-])cc1OC
growth inhibition (GI) [1]: Active
CC50 [2]: 38 µM
growth inhibition (GI) [3]: Active
growth inhibition (GI) [4]: Active
growth inhibition (GI) [5]: Active
growth inhibition (GI) [6]: Active
growth inhibition (GI) [7]: Active
growth inhibition (GI) [8]: Active
Ratio [9]: 23
growth inhibition (GI) [10]: Active
growth inhibition (GI) [11]: Active
growth inhibition (GI) [12]: Active
CC50 at 48 h [13]: 156 µM
growth inhibition (GI) [14]: Active
growth inhibition (GI) [15]: Active
growth inhibition (GI) [16]: Active
Ratio [17]: 5.01
growth inhibition (GI) [18]: Active
growth inhibition (GI) [19]: Active
growth inhibition (GI) [20]: Active
CC50 at 48 h [21]: 142 µM
growth inhibition (GI) [22]: Active
growth inhibition (GI) [23]: Active
growth inhibition (GI) [24]: Active
CC50 [25]: 31 µM
growth inhibition (GI) [26]: Active
growth inhibition (GI) [27]: Active
growth inhibition (GI) [28]: Active
growth inhibition (GI) [29]: Active
CC50 [30]: 25 µM
growth inhibition (GI) [31]: Active
growth inhibition (GI) [32]: Active
growth inhibition (GI) [33]: Active
growth inhibition (GI) [34]: Active
CC50 [35]: 14 µM
growth inhibition (GI) [36]: Active
growth inhibition (GI) [37]: Active
growth inhibition (GI) [38]: Active
IC50 [39]: 18.5 µM
growth inhibition (GI) [40]: Active
growth inhibition (GI) [41]: Active
growth inhibition (GI) [42]: Active
growth inhibition (GI) [43]: Active
IC50 [44]: 19.2 µM
CC50 at 48 h [45]: 117 µM
growth inhibition (GI) [46]: Active
growth inhibition (GI) [47]: Active
